Reference: ChEMBL document CHEMBL1140550, “New 'chemical probes' to examine the role of the hFPRL1 (or ALXR) receptor in inflammation” (Bioorg Med Chem Lett, 2007)
pEC50, pIC50: −log10 of the molar value. Active and inactive are the calls of the source. The calls are words filed in the database; no cut-off is given here.

Columns and labels:
[1] = biological target: T1, N-formyl peptide receptor 2 (Homo sapiens, UniProt P25090); assay: Agonist activity at human recombinant FPRL1 expressed in CHO cells assessed as calcium flux by aequorin based bioluminescence assay; type: functional, cell-based
T1 sequence (P25090 whole entry): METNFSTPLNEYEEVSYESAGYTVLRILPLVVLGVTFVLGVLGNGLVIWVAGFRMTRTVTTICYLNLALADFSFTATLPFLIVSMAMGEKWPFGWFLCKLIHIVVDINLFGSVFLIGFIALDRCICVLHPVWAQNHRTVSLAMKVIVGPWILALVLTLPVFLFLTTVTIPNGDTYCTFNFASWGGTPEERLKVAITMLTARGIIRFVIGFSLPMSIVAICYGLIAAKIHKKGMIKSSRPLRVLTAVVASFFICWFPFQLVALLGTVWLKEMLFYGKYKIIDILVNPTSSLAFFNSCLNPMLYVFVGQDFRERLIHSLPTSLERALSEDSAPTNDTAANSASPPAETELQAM
Outline: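 EC50 from Ca2+ flux in recombinant CHO cells co-expressing human FPRL1, Gα15 protein and aequorin. Values without standard deviation are the mean of two data points.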

[2] = biological target: T2, fMet-Leu-Phe receptor (Homo sapiens, UniProt P21462); assay: Agonist activity at human recombinant FPR expressed in CHO cells assessed as calcium flux by aequorin based bioluminescence assay; type: functional, cell-based
T2 sequence (P21462 whole entry): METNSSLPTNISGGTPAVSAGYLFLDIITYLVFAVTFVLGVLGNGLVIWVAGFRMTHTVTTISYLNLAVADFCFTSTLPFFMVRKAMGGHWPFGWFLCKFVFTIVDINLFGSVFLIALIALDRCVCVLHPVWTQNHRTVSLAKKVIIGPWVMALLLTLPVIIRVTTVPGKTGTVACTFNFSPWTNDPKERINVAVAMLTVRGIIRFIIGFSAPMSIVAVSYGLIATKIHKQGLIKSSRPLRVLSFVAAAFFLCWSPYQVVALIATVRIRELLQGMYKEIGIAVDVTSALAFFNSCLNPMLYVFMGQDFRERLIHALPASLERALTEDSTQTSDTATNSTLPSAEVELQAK
Outline: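 CHO cells stably transfected with human FPR, aequorin and Gα15 protein; EC50 derived from Ca2+ flux read by aequorin luminescence.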

[3] = Inhibition of fMLP-induced human PMN migration after 45 mins; type: functional; conditions: 0.75 h
Outline: (§1)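 Human polymorphonuclear neutrophils from at least three donors, exposed to compound (final DMSO 0.1%). Migration toward a gradient of IL-8 or fMLP chemo-attractant (10 nM each) followed by fluorescence. Mean IC50 reported.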

[4] = Inhibition of IL8-induced human PMN migration after 45 mins; type: functional; conditions: 0.75 h; outline: as §1
[5] = system: Blood; assay: Stimulation of IL6 secretion in human whole blood after 18 hrs; type: functional, tissue-based
Outline: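 Heparinized human whole blood, 50% final, preincubated with compound for 1 h at 37 °C, 5% CO2, then stimulated with IL-1β (300 pM final) for 18 h. Final DMSO 0.1%. IL-6 in supernatant/plasma measured by electrochemiluminescence immunoassay.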

Q: What does the source list for `CCc1nc2ccccc2n1[C@@H]1CCN(C(=O)c2nc3ccc(OC)cc3[nH]2)C1`?
A: pEC50 [1]: 5.73; pEC50 [2]: < 5.00

Q: With `CC(C)c1c(NC(=O)Nc2ccccc2Cl)c(=O)n(-c2ccccc2)n1C` as the compound, how does the pEC50 [1] read?
A: Its pEC50 is under 5.00.

Q: What does the source list for `CC(C)c1c(NC(=O)Nc2ccc(Cl)cc2)c(=O)n(-c2ccccc2)n1C`?
A: pIC50 [3]: 6.19; pIC50 [4]: 6.62; Activity [5]: Active
